We go through 15 compounds from ChEMBL document CHEMBL3861958, “Synthesis and anticholinesterase activity of coumarin-3-carboxamides bearing tryptamine moiety” (Eur J Med Chem, 2016).

In assay [1] the target is T1, Acetylcholinesterase (Electrophorus electricus, UniProt O42275). The assay is described as follows: Inhibition of electric eel AChE using acetylthiocholine iodide as substrate measured for 2 mins by Ellman's method. A general note: DTNB colorimetry detects thiols as they appear.
For another assay, the target named is Cholinesterase (Equus caballus, UniProt P81908). Nature of the assay: Inhibition of equine serum BuChE using butyrylthiocholine iodide as substrate measured for 2 mins by Ellman's method. In outline: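 Ellman assay with equine serum BuChE (enzyme solution 2 U/mL added) in 0.1 M phosphate buffer pH 8.0 with DTNB. Compounds in 1:9 DMSO/ethanol, tested at four concentrations spanning 20–80% inhibition. Reaction started with butyrylthiocholine iodide (0.15 M stock). A412 followed for 2 min at 30 s intervals. IC50 read graphically from log concentration vs % inhibition. Quadruplicates.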
Chain of Cholinesterase (P81908 whole entry): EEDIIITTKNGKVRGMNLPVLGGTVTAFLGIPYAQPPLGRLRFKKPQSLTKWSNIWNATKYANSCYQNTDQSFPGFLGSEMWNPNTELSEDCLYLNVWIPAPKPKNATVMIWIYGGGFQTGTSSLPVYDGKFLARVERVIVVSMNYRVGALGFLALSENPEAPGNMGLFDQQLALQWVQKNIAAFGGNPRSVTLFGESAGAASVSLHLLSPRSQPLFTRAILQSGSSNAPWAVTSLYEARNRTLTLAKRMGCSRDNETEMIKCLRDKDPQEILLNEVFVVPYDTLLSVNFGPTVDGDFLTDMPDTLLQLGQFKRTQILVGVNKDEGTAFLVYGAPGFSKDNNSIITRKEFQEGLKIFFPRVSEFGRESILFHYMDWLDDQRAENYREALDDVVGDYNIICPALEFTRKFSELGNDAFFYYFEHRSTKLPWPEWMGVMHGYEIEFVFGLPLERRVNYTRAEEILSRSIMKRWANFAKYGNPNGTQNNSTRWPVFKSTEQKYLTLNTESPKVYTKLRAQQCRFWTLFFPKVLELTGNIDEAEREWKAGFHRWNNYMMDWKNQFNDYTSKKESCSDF

In assay [2] the target is T1, Acetylcholinesterase. The assay is described as follows: Mixed-type inhibition of electric eel AChE using acetylthiocholine iodide as substrate measured for 2 mins by Lineweaver-Burk plot analysis. In outline:
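Kinetics used electric eel AChE (type V-S, enzyme solution 2 U/mL added) under the Ellman conditions: 0.1 M phosphate pH 8.0, DTNB, A412. Initial velocities measured across varied acetylthiocholine concentrations at inhibitor 0, 0.069, 0.206 and 0.618 μM. 1/v plotted against 1/[S] (Lineweaver-Burk) to assign inhibition type. Ki taken from a secondary plot.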

The term IC50 denotes the midpoint of a concentration-inhibition curve. Read a high IC50 as weaker potency. One may read the Ki as the dissociation constant of the complex between target and ligand, obtained from inhibition or displacement. Higher therefore signals a looser hold on the target.

T1 sequence (O42275 whole entry): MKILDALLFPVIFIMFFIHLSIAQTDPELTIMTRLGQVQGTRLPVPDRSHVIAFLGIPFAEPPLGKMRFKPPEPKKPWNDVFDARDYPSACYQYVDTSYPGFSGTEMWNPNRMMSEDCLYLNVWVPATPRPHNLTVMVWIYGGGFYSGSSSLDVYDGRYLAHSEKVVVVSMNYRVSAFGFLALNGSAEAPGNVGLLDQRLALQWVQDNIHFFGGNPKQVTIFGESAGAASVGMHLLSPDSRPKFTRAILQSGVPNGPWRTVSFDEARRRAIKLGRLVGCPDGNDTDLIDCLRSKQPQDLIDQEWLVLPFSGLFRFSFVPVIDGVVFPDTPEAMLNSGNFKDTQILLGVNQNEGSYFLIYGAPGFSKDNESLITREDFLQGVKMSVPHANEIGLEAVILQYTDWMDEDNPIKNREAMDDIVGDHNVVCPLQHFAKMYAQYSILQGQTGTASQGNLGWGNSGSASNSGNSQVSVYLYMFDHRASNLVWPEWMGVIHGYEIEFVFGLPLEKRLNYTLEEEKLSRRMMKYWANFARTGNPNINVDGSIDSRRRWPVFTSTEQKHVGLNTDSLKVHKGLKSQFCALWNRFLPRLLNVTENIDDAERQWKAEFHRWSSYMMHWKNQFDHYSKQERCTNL

With `COc1cccc2cc(C(=O)NCCc3c[nH]c4ccccc34)c(=O)oc12`, the half-maximal inhibitory concentration (IC50) turned out to be 2.8 µM against Acetylcholinesterase [1] and 20.1 µM on Cholinesterase.
The corresponding values for `O=C(NCCc1c[nH]c2ccccc12)c1cc2ccccc2oc1=O` are 5.9 µM and 50.5 µM.
Take `O=C(NCCc1c[nH]c2ccccc12)c1cc2ccc(OCc3ccc(F)cc3)cc2oc1=O`: the IC50 against Acetylcholinesterase [1] amounted to 0.16 µM; on Cholinesterase, 29.7 µM. In addition, the Ki on Acetylcholinesterase [2] came to 0.49 µM.
Take `O=C(NCCc1c[nH]c2ccccc12)c1cc2ccc(OCc3ccc(Cl)c(Cl)c3)cc2oc1=O`: the IC50 was 31.5 µM at Acetylcholinesterase [1] and greater than 100 µM against Cholinesterase.
For `O=C(NCCc1c[nH]c2ccccc12)c1cc2ccc(OCc3ccc(Cl)cc3)cc2oc1=O`, in that order: 12.4 µM and greater than 100 µM.
For the compound `O=C(NCCc1c[nH]c2ccccc12)c1cc2ccc(OCc3ccccc3Cl)cc2oc1=O`, the IC50 is 22.5 µM on Acetylcholinesterase [1] and greater than 100 µM on Cholinesterase.
For `CCCOc1ccc2cc(C(=O)NCCc3c[nH]c4ccccc34)c(=O)oc2c1`, in that order: 18.7 µM and greater than 100 µM.
The corresponding values for `COc1ccc2cc(C(=O)NCCc3c[nH]c4ccccc34)c(=O)oc2c1` are 3.5 µM and 34.6 µM.
For `O=C(NCCc1c[nH]c2ccccc12)c1cc2ccc(OCc3cccc(Cl)c3Cl)cc2oc1=O`, in that order: greater than 100 µM and greater than 100 µM.
Turning to `O=C(NCCc1c[nH]c2ccccc12)c1cc2ccc(OCc3ccccc3)cc2oc1=O`, the IC50 came out at 1.5 µM against Acetylcholinesterase [1] and 16.2 µM on Cholinesterase.
On to `O=C(NCCc1c[nH]c2ccccc12)c1cc2ccc(OCc3cccc(F)c3)cc2oc1=O`, for which the values for the IC50 on Acetylcholinesterase [1] and against Cholinesterase were 2.5 µM and 27.8 µM, respectively.
Regarding `CCOc1ccc2cc(C(=O)NCCc3c[nH]c4ccccc34)c(=O)oc2c1`, the IC50 against Acetylcholinesterase [1] is 43.8 µM; against Cholinesterase, greater than 100 µM.
For the compound `O=C(NCCc1c[nH]c2ccccc12)c1cc2cc(Br)ccc2oc1=O`, the IC50 at Acetylcholinesterase [1] and on Cholinesterase was greater than 100 µM in each case.
`O=C(NCCc1c[nH]c2ccccc12)c1cc2ccc(O)cc2oc1=O`: the IC50 against Acetylcholinesterase [1] and against Cholinesterase was greater than 100 µM each time.
With `O=C(NCCc1c[nH]c2ccccc12)c1cc2ccc(OCc3ccccc3F)cc2oc1=O`, the IC50 at Acetylcholinesterase [1] worked out at 2.5 µM; at Cholinesterase it was 27.5 µM.
